Measured values pooled from the literature.
Cell line: A549
Effect on: cell growth or viability

| SMILES | test | setting | inhibition [%] |
| --- | --- | --- | --- |
| COc1ccc(-c2nc(NN=C3C(=O)Nc4ccc(Br)cc43)c3ccccc3n2)cc1OC |  | 10 µM | 77.1 |
| COc1ccc2c(c1)/C(=N/NC(=O)c1cc3ccccc3[nH]1)C(=O)N2 |  | 30 µM | 85.3 |
| COc1cccc(NC(=O)CN2C(=O)/C(=C/c3ccc(F)cc3)SC2=S)c1 | MTT | 10 µM | 22.3 |
| Cn1c(=O)c(NN=C2C(=O)Nc3ccc(Br)cc32)nc2ccccc21 |  | 30 µM | 84.9 |
| O=C(CN1C(=O)/C(=C/c2cccc([N+](=O)[O-])c2)SC1=S)Nc1ccccc1 | MTT | 10 µM | 22.2 |
| COc1ccc2c(c1)C(=NNc1nc3ccccc3n(C)c1=O)C(=O)N2 |  | 30 µM | 85.9 |
| Cc1c(-c2cccc(C(F)(F)F)c2)sc2[nH]c(=O)n([C@H](C)c3cccc4ccccc34)c(=O)c12 |  | 10 µM | > 80 |
| O=C(N/N=C1\C(=O)N(c2ccccc2)c2ccccc21)c1cc2ccccc2[nH]1 |  | 30 µM | 98.5 |
| COc1ccccc1/C=C1\SC(=S)N(CC(=O)Nc2ccccc2)C1=O | MTT | 10 µM | 38.3 |
| COc1cc2ncnc(NN=C3C(=O)Nc4ccccc43)c2cc1OC |  | 30 µM | 32.9 |
| O=C1Nc2ccc(Cl)cc2/C1=N/NC(=O)c1cc2ccccc2[nH]1 |  | 30 µM | 60.6 |
| O=C(CN1C(=O)/C(=C/c2ccc([N+](=O)[O-])cc2)SC1=S)Nc1ccccc1 | MTT | 10 µM | 24.4 |
| COc1cc(CNC(=O)CCCC/C=C/C(C)C)ccc1O | SRB | 10 µM | 0 |
| O=C1Nc2ccc(Br)cc2/C1=N/NC(=O)c1cc2ccccc2[nH]1 |  | 30 µM | 77 |
| Cc1ccc2c(c1)C(=NNc1nc3ccccc3n(C)c1=O)C(=O)N2 |  | 30 µM | 68.8 |
| O=C1Nc2ccccc2/C1=N/NC(=O)c1cc2ccccc2[nH]1 |  | 30 µM | 90.9 |
| O=C(CN1C(=O)/C(=C/c2ccc(O)cc2)SC1=S)Nc1ccccc1 | MTT | 10 µM | 29.6 |
| CN1C(=O)/C(=N\NC(=O)c2cc3ccccc3[nH]2)c2cc(Br)ccc21 |  | 30 µM | 97.4 |
| COc1cc2ncnc(NN=C3C(=O)Nc4ccc(F)cc43)c2cc1OC |  | 10 µM | 7.1 |
| O=C(CN1C(=O)/C(=C/c2cccc(F)c2)SC1=S)Nc1ccccc1 | MTT | 10 µM | 26.1 |
